According to the array DNA melting data of Ke et al. (doi:10.1101/2024.01.08.574731):

Key:
[1] = melting temperature; fluorescence melt of hairpins on a sequencing array, two-state fit, raised by 9.35 °C to match UV melts; conditions: sodium 0.088 M
In short: (§1)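 In 50 mM Na-HEPES pH 8.0 containing 25 mM NaCl, hairpins from the library on a sequenced MiSeq flow cell were imaged for Cy3 fluorescence at 2.5 °C steps up to 60 °C, with Cy3 and quencher oligos annealed. After normalisation to pre-quench Cy3 and to control constructs, two-state fits with bootstrapping gave melting temperature and folding enthalpy. Four replicates were combined by inverse-variance weighting, and fitted temperatures were shifted up by 9.35 °C to match UV melts.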

[2] = folding enthalpy; higher = less favourable; fluorescence melt of hairpins on a sequencing array, two-state fit; conditions: sodium 0.088 M
In short: as §1

Sequence | Tm [1] [°C] | folding enthalpy [2] [kcal/mol]
GCCGAGCGAAAGCACTGC ((.(.((....)).).)) | 36.4 | -18.8
GCCGCTGGAAACGGTGGC (((.(.(....).).))) | 51.7 | -44.9
GCCTTTCCGAAAGGAGGC (((..(((....)))))) | 44.6 | -19.9
GCGATCGAAAGATGGCGC ((((((....)))..))) | 53.2 | -34.8
GTCAAAGGAAACTTTGGC (.(((((....))))).) | 44.5 | -29.9
GGTACCGGAAACGATACC ((((.((....)).)))) | 42.7 | -31.9
GTGACCGAAAGGTGGCAC ((((((....)))..))) | 40.7 | -16.3
ACCTGGAAACAGGT (((((....))))) | 51.1 | -18.8
GCAGGCGGAAACGCTTGC (((.(((....))).))) | 62.1 | -38.5
GCTTTCCGAAAGGATAGC (((.(((....))).))) | 51.5 | -35.9
GTATAGGGAAACCTATGC (.(((((....))))).) | 38 | -22.2
GCCAACGAAAGTTTGGC ((((((....))).))) | 54.6 | -34.1
GCCCAACCGAAAGGTGGC (((..(((....)))))) | 51.6 | -18.8
GAACAGCGAAAGCTTTC (((.(((....)))))) | 33.6 | -12.4
GCGGCAACGAAAGTTCGC (((..(((....)))))) | 45.1 | -21.3
GCTAACGAAAGTTACAGC ((((((....)))..))) | 35.1 | -18.3
GGGCGACGAAAGTCCCC (((.(((....)))))) | 55.4 | -27.5
GCGCTGCGAAAGCTTCGC (((..((....))..))) | 54.9 | -20.6
GCCCGACGAAAGTCAGGC (((.(((....))).))) | 57.3 | -31.8
GAGTGGACGAAAGTCCTC (((..(((....)))))) | 36 | -9.72
GATCTCCTTCGAGATC ((((((....)))))) | 52.1 | -42.5
GAGTGTGAAAACACTC ((((((....)))))) | 60.9 | -35
GTGGGGAAACCCAC (((((....))))) | 62 | -25.7

Sequence | Tm [1] [°C] | folding enthalpy [2] [kcal/mol]
GATCTAGCGCTAGATC ((((((....)))))) | 53.6 | -45.9
GGGAGCGGAAACGCTCTC (.(((((....))))).) | 58.4 | -14.5
GGGATTGGAAACAGTCTC (.((.((....)).)).) | 27.7 | -13
GCGACTCGAAAGAGCCGC (((.(((....))).))) | 60.2 | -47
GACCAGCGAAAGCTAGTC (((.(((....))).))) | 44.8 | -23.1
GTACAGCGAAAGCTTTAC (((.(((....))).))) | 39.6 | -24.7
GCGTTGCGAAAGCAAAGC ((.((((....)))).)) | 66 | -30.4
GTTTGGGGAAACTCAGAC ((.((.(....).)).)) | 27 | -9.8
GCCACGCGAAAGCCCGGC (((..((....))..))) | 43.7 | -18.5
GCCCCTCGAAAGAGTGGC (((.(((....))).))) | 52.6 | -38
GAAGACGAAAGTCTATTC ((((((....)))..))) | 30.5 | -11.4
GCTGAGCGAAAGCTAAGC (((.(((....))).))) | 56.1 | -50.4
GATCATTCCGATGATC ((((((....)))))) | 49.1 | -41.3
GCCGAAGGAAACTTTGGC (((.(((....))).))) | 51 | -39.5
GCCCACGAAAGTGATGGC ((((((....)))..))) | 50.6 | -29.4
GTGTTCGAAAGAATACAC ((((((....)))..))) | 42.6 | -22.9
GTAAATCGAAAGATTAC (((.(((....)))))) | 33.9 | -14
GAAGCCGAAAGGCGATTC ((((((....)))..))) | 58 | -14.9
GCCGCCTCGAAAGAGGGC (((..(((....)))))) | 51.1 | -8.74
GGAGACCGAAAGGTTTCC (((.(((....))).))) | 55.5 | -41.5
GCACGAGGAAACTTGTGC ((((.((....)).)))) | 54.5 | -43.5
GGGCCTGGAAACAGACCC (((.(((....))).))) | 50.9 | -38.6
GAAGACGAAAGTCTTTTC ((((((....)))..))) | 47.1 | -13.4

Sequence | Tm [1] [°C] | folding enthalpy [2] [kcal/mol]
GAAGAGGCGAAAGCCTTC (((..(((....)))))) | 33.2 | -8.73
GATCTCGAAGAGATC ((((((...)))))) | 68.5 | -34.2
GCTGACGAAAGTCTGAGC ((((((....)))..))) | 43.5 | -20.1
GTTGGTGGAAACGCCAAC (((((.(....).))))) | 54.4 | -40
GAGCGCGAAAGCGGCTC ((((((....))).))) | 67.8 | -20.6
GTCTCCGAAAGGACGGAC ((((((....)))..))) | 35.7 | -15.7
GGCAGTACGAAAGTAGCC (((..(((....)))))) | 44.9 | -21.6
CCATGGAAACATGG (((((....))))) | 49.6 | -23.2
GCTGGCGAAAGCCCAAGC ((((((....)))..))) | 50 | -15.3
GGTACCACGAAAGTGACC (((..(((....)))))) | 30.1 | -13.4
GGTTAGCGAAAGCTGACC (((.(((....))).))) | 58.4 | -36.4
GGTGGCGAAAGCCGCACC ((((((....)))..))) | 47.7 | -9.89
GAACTCACGAAAGTGTTC (((..(((....)))))) | 29.2 | -14.3
GCGATCTTCGC ((((...)))) | 51.9 | -19.4
GCCCGAGGAAACCCGGGC (((((.(....).))))) | 60.6 | -40.6
GATCTTGTATAAGATC ((((((....)))))) | 50.5 | -37.7
GATCCGCCCCGGATC ((((((...)))))) | 58.4 | -36.8
GACCTCCGAAAGGATGTC (((.(((....))).))) | 47.3 | -32.4
GCATGACGAAAGTCTGC (((.(((....)))))) | 53.9 | -29
CGTTTGAAAAAACG (((((....))))) | 47.3 | -21.2
GATCTTACTAAGATC ((((((...)))))) | 42.6 | -34.4
GAGTGACGAAAGTCTCTC (((.(((....))).))) | 50.9 | -32.2
CGTACACGGAAACGTACG (((..(((....)))))) | 40.8 | -25.7

Sequence | Tm [1] [°C] | folding enthalpy [2] [kcal/mol]
GATCGAGTGTCGATC ((((((...)))))) | 49.8 | -37.6
GAAGGGGGAAACCCCTTC (((((((....))))))) | 61.5 | -37
GATCTTGTTGAAGATC ((((((....)))))) | 45 | -27.2
GCTAAAGGAAACTTTGGC ((.((((....)))).)) | 41.1 | -30.4
GGGCAAGAAATTGCCC ((((((....)))))) | 63.6 | -33.9
GGTTTTGGAAACGAAATC (.(((.(....).))).) | 25.2 | -12.1
GTCTGTGGAAACGCAGAC (((((.(....).))))) | 53.8 | -48
GAGGCCGAAAGGCTCTC ((((((....))).))) | 54.7 | -17.9
GAAGAGGGAAACCCCTTC ((((.((....)).)))) | 35.7 | -21.2
GTGAGACGAAAGTCACAC (((.(((....))).))) | 55.4 | -31.3
GCCTAGGGAAACCTAGAC (.(((((....))))).) | 35.4 | -19.6
GGTGGAGGAAACCCCACC (((((.(....).))))) | 51.1 | -43.6
GATCATATATATGATC ((((((....)))))) | 48.8 | -42
GCGCAACCGAAAGGTCGC (((..(((....)))))) | 55 | -23.9
GCCCCCGAAAGGGAGGC ((((((....))).))) | 68.7 | -29.7
GACCGCGAAAGCGTTGTC ((((((....)))..))) | 40.1 | -13.2
GGGCGTGGAAACGTGCCC ((((..(....)..)))) | 54.4 | -41.4
GTGAACGAAAGTTGTCAC ((((((....)))..))) | 27.9 | -21.8
GATCATCACAATGATC ((((((....)))))) | 47.7 | -44.1
CGCCCCGGAAACGGAGCG (((.(((....))).))) | 56.5 | -39.3
GATCTTTCTTAAGATC ((((((....)))))) | 44.9 | -37.3
GACGAGGAAACTCGTC ((((((....)))))) | 61.2 | -41.1
GCTCCGCGAAAGCTAAGC (((..((....))..))) | 30.7 | -9.02
